Assay results as given in PMC8829933 (ACS Omega, 2022).

Key:
HIV-1 = details: reported in the literature; ref [30],[41],[58],[60]−[69]; cited from earlier work
HIV-1 IN G140S/Q148H = HIV-1 IN G140S/Q148H (Human immunodeficiency virus type 1 group M subtype B, UniProt P12497, G1287S/Q1295H); assay: HTRF-based integration assay against drug-resistant IN; assay type: biochemical
HIV-1 IN (WT) = HIV-1 IN (WT) (Human immunodeficiency virus type 1 group M subtype B, UniProt P12497); assay: HTRF-based integration assay of IN catalytic activity; assay type: biochemical
Summary of the method: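 Full-length HIV-1 IN and LEDGF/p75 cofactor (6xHis- and Flag-tagged, expressed in E. coli BL21(DE3)) catalyse integration of donor viral DNA, 5′-Cy5-labelled, into acceptor target DNA, 5′-biotinylated and bound by streptavidin-europium. The integration product is read as time-resolved FRET between the two fluorophores, with test compound present.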

HIV-1 IN H171T = HIV-1 IN H171T (Human immunodeficiency virus type 1 group M subtype B, UniProt P12497, H1318T); assay: HTRF-based integration assay against drug-resistant IN; assay type: biochemical
HIV-1 IN A128T = HIV-1 IN A128T (Human immunodeficiency virus type 1 group M subtype B, UniProt P12497, A1275T); assay: as above; assay type: biochemical

SMILES	selectivity against HIV-1 (therapeutic index) (HIV-1)	IC50 (HIV-1 IN G140S/Q148H) [µM]	IC50 (HIV-1 IN (WT); IC50, inhibitory activity against IN, Table 2, WT IN) [µM]	fold higher potency than compound 12 (HIV-1 IN (WT); IN catalytic activity in vitro, relative to 12)	IC50 (HIV-1 IN H171T) [µM]	IC50 (HIV-1 IN A128T) [µM]
Cc1nc2c(c(C)c(C)n2Cc2cnn(C)c2)c(-c2ccc(Cl)cc2)c1[C@H](OC(C)(C)C)C(=O)O [STP0404]	> 24,000					
CC(C)(C)OC(=O)N1CCC(C(=O)N[C@@H](Cc2ccc3ccccc3c2)C(=O)O)(c2ccccc2)CC1 [Compound 14e]		103 ± 3.12	90.4 ± 4.72	fourfold	114 ± 9.79	86.8 ± 2.98
